INS promoter act – TRM-6 insulin promoter activation. TRM-6 cells (human fetal islet line), insulin promoter eGFP reporter, imaging; plate-scaled: unstimulated 0, stimulated control 100. activation, % at 2 µM. hit rate 0.81% among 130,000. AID 1296;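 active means activation at 2 µM above a set limit, confirmed on inspection of the cell images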;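 further: share of cells whose green reporter signal exceeds an intensity cutoff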
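Assay system: TRM-6 human fetal islet cells, insulin promoter–eGFP reporter; Also added: 0.75 µM tamoxifen as reporter inducer; Schedule: 15 h tamoxifen pre-treatment, 48 h compound treatment at 37 °C; Signal: fixed-cell fluorescence microscopy, eGFP plus Hoechst; Read-out: percent activation from GFP-positive cell fraction; Control set: stimulated and unstimulated wells.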
Numbers without * were called inactive; [ ] = dose if it differs, or a comment. Many of the other results were omitted from the sample, so hits are more common in it than they were.

SMILES	INS promoter act
Nc1ccncc1	-4.8
CN1CCN(c2ccc([N+](=O)[O-])c(SCCO)c2)CC1	-8.3
O=C(c1ccccc1F)c1cn(CC(=O)N2CCCCC2)c2ccccc12	-2.8
CCOC(=O)c1cc(CC)sc1/N=C/C1C(=O)NC(=S)NC1=O	295.0*
CCCCOc1nc2ccccc2c(=O)n1-c1ccccc1	3.3
Cc1ccc(C)c(OCC(=O)N2CCN(Cc3ccc4c(c3)OCO4)CC2)c1	-3.7
O=C(COc1ccccc1)Nc1ccc(Cl)cc1C(=O)c1ccccc1	116.7
S=C1NCCN1	-9.1
O=P(N1CCCCC1)(N1CCCCC1)C(Cl)(Cl)Cl	135.7
N/C(=N/[N+](=O)[O-])N1CCN(C(=O)c2ccc(Cl)cc2)CC1	-71.4
CCN1/C(=C\C=C\C2=[N+](CC)c3ccccc3C2(C)C)C(C)(C)c2ccccc21	257.1*[toxic and fluoresces]
COP(=O)(OC)C(NC(=O)/C=C/c1ccccc1)C(Cl)(Cl)Cl (stereo not given)	2.9
O=C(c1ccc(CS(=O)(=O)c2ccccc2)o1)N1CCC2(CC1)OCCO2	-6.9
Clc1cnc(Oc2ccc(Oc3ncc(Cl)cc3Cl)cc2)c(Cl)c1	-2.8
O=c1c2ccccc2nc(SCC2CCCCO2)n1-c1ccccc1 (stereo not given)	366.7*
N=C1c2ccccc2CN1NC(=O)c1ccc(Br)cc1	-7.7
COc1ccc(C(=O)N2CCCC2=O)cc1	4.8
COc1ccc(N=C2SCCCN2C)cc1	512.5*
CC1=C(C(=O)N2CCC3(CC2)OCCO3)C2(CCC(C)CC2)OC1=O (stereo not given)	-72.8
Brc1ccc(C2N3CCCN23)cc1 (stereo not given)	508.3*
CCCCC12CNCC(C)(CNC1)C2=O	0.0
CC(C)(C)NC(=S)N1CCn2cccc2C1c1cccnc1 (stereo not given)	0.0
c1ccc(-c2ccc(-c3n(-c4ccccn4)c4ccccc4[n+]3-c3ccccn3)cc2)cc1	0.0
OC1/C(=C/c2ccc(F)cc2)N2CCC1CC2 (stereo not given)	0.0
O=C(Nc1ccc(Cl)cc1C(=O)c1ccccc1Cl)c1ccco1	230.0*
CCOc1ccc(-n2c(O)c(C=NCCN3CCNCC3)c(=O)[nH]c2=O)cc1	8.6
O=c1c2ccccc2nc(-c2ccco2)n1-c1cccnc1	-2.9
Cn1c(O)c(C=NC2C(=O)C3(C)CCC2C3(C)C)c(=O)n(C)c1=O (stereo not given)	3.2
Cc1ccc(C(=O)Nc2ccc(Cl)cc2C(=O)c2ccccc2)cc1	113.3
CCSc1cc(C2C(C#N)=C(N)Oc3n[nH]c(C)c32)c(C)o1 (stereo not given)	-6.2
